From ChEMBL document CHEMBL3286131, “Design, synthesis and systematic evaluation of cytotoxic 3-heteroarylisoquinolinamines as topoisomerases inhibitors” (Eur J Med Chem, 2014)
Several values for one entry are separate records, joined by “and”; a condition that tells them apart may be missing. Equal values may be shown once.

Key:
[1] = target: DNA topoisomerase 2-alpha (Homo sapiens) (UniProt P11388); test: Inhibition of human DNA topoisomerase-2a-mediated relaxation of supercoiled DNA pBR322 at 100 uM after 4 hrs using ethidium bromide staining by agarose gel electrophoresis analysis
Method in brief: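 Supercoiled pBR322 (200 ng) incubated with human topo IIα (1 unit) ± compound for 30 min at 30 °C. Buffer: 10 mM Tris-HCl pH 7.9, 50 mM NaCl, 50 mM KCl, 5 mM MgCl2, 1 mM EDTA, 1 mM ATP, BSA. Stopped with EDTA. 1% agarose gel run at 25 V for 4 h in TAE, ethidium bromide stain, supercoiled DNA quantified by UV imaging.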

[2] = target: T1, DNA topoisomerase 1 (Homo sapiens) (UniProt P11387); test: Inhibition of recombinant human DNA topoisomerase-1-mediated relaxation of supercoiled DNA pBR322 at 100 uM after 7 hrs using ethidium bromide staining by agarose gel electrophoresis analysis
T1 sequence (whole entry): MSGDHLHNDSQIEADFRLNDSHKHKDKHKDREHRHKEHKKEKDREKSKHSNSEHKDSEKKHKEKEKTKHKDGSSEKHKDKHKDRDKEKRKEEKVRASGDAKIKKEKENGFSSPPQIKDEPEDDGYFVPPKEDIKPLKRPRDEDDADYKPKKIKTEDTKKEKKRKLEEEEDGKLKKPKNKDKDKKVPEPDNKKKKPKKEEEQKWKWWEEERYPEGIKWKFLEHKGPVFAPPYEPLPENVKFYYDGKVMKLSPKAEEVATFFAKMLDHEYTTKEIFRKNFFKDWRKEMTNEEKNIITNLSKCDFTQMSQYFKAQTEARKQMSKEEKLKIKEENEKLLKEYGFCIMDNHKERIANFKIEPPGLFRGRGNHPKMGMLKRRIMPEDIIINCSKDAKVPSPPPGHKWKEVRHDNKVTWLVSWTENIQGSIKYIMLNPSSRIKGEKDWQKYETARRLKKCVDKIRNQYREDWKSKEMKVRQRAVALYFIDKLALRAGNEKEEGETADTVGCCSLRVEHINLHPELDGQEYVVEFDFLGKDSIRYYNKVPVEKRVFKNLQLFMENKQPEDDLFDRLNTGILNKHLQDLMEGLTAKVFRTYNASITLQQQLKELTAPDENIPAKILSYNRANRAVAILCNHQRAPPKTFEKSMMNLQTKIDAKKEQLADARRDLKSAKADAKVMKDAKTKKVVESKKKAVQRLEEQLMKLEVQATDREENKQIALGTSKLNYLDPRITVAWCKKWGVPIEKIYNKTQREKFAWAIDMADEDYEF
Method in brief: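 pBR322 (100 ng) incubated with recombinant human topo I (0.4 units) ± compound for 30 min at 37 °C. Buffer: 10 mM Tris-HCl pH 7.9, 150 mM NaCl, 0.1% BSA, 1 mM spermidine, 5% glycerol. Quenched with sarcosyl stop solution. 1% agarose gel run at 15 V for 7 h in TAE, ethidium bromide stain, supercoiled DNA quantified under UV.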

[3] = Cytotoxicity against human MCF10A cells after 2 days; assay type: cell-based, MCF-10A
Method in brief: (§1)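 Cells seeded at 2-4 × 10^4 per well in medium with 10% FBS and incubated overnight at 37 °C, 5% CO2. Graded compound concentrations added on day 2. CCK-8 reagent added on day 4 for a further 4 h, absorbance read at 450 nm. IC50 from a four-parameter logistic fit; mean ± S.D. of three experiments run in triplicate.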

T47D = test: Cytotoxicity against human T47D cells after 2 days; assay type: functional, cell-based; method in brief: as §1
DU-145 = test: Cytotoxicity against human DU145 cells after 2 days; assay type: functional, cell-based; method in brief: as §1
[4] = Cytotoxicity against human HCT15 cells after 2 days; assay type: functional, cell-based, HCT-15; method in brief: as §1
HeLa [5] = test: Cell cycle arrest in human HeLa cells assessed as accumulation at G0/G1 phase phase at 5 uM after 24 hrs using ethidium bromide staining by flow cytometry analysis relative to control; assay type: functional; conditions: in the assay text read “propidium iodide staining” for “ethidium bromide staining”
Method in brief: (§2)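 HeLa cells exposed to graded compound concentrations for 24 h, harvested by centrifugation, PBS-washed twice, fixed overnight on ice in 70% ethanol. Stained with 10 μg/mL propidium iodide plus 0.5 mg/mL RNase and 0.1% Triton X-100 in PBS, 30 min at 37 °C in the dark. Flow cytometry gates: sub-G0/G1, G0/G1, S, G2/M.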

HeLa [6] = test: Cell cycle arrest in human HeLa cells assessed as accumulation at S phase phase at 5 uM after 24 hrs using ethidium bromide staining by flow cytometry analysis relative to control; assay type: functional; conditions: in the assay text read “propidium iodide staining” for “ethidium bromide staining”; method in brief: as §2
HeLa [7] = test: Cell cycle arrest in human HeLa cells assessed as accumulation at G2/M phase phase at 5 uM after 24 hrs using ethidium bromide staining by flow cytometry analysis relative to control; assay type: functional; conditions: in the assay text read “propidium iodide staining” for “ethidium bromide staining”; method in brief: as §2
HeLa [8] = test: Cell cycle arrest in human HeLa cells assessed as accumulation at sub-G0/G1 phase at 10 uM after 24 hrs using ethidium bromide staining by flow cytometry analysis relative to control; assay type: functional; conditions: in the assay text read “propidium iodide staining” for “ethidium bromide staining”; method in brief: as §2
HeLa [9] = test: Cell cycle arrest in human HeLa cells assessed as accumulation at G0/G1 phase phase at 10 uM after 24 hrs using ethidium bromide staining by flow cytometry analysis relative to control; assay type: functional; conditions: in the assay text read “propidium iodide staining” for “ethidium bromide staining”; method in brief: as §2
HeLa [10] = test: Cell cycle arrest in human HeLa cells assessed as accumulation at S phase phase at 10 uM after 24 hrs using ethidium bromide staining by flow cytometry analysis relative to control; assay type: functional; conditions: in the assay text read “propidium iodide staining” for “ethidium bromide staining”; method in brief: as §2
HeLa [11] = test: Cell cycle arrest in human HeLa cells assessed as accumulation at G2/M phase phase at 10 uM after 24 hrs using ethidium bromide staining by flow cytometry analysis relative to control; assay type: functional; conditions: in the assay text read “propidium iodide staining” for “ethidium bromide staining”; method in brief: as §2
HeLa [12] = test: Cell cycle arrest in human HeLa cells assessed as accumulation at sub-G0/G1 phase at 25 uM after 24 hrs using […] by flow cytometry analysis relative to control; assay type: functional; method in brief: as §2
HeLa [13] = test: Cell cycle arrest in human HeLa cells assessed as accumulation at G0/G1 phase phase at 25 uM after 24 hrs using […] by flow cytometry analysis relative to control; assay type: functional; method in brief: as §2
HeLa [14] = test: Cell cycle arrest in human HeLa cells assessed as accumulation at S phase phase at 25 uM after 24 hrs using […] by flow cytometry analysis relative to control; assay type: functional; method in brief: as §2
HeLa [15] = test: Cell cycle arrest in human HeLa cells assessed as accumulation at G2/M phase phase at 25 uM after 24 hrs using […] by flow cytometry analysis relative to control; assay type: functional; method in brief: as §2
HeLa [16] = test: Cell cycle arrest in human HeLa cells assessed as accumulation at sub-G0/G1 phase at 50 uM after 24 hrs using […] by flow cytometry analysis relative to control; assay type: functional; method in brief: as §2
HeLa [17] = test: Cell cycle arrest in human HeLa cells assessed as accumulation at G0/G1 phase phase at 50 uM after 24 hrs using […] by flow cytometry analysis relative to control; assay type: functional; method in brief: as §2
HeLa [18] = test: Cell cycle arrest in human HeLa cells assessed as accumulation at S phase phase at 50 uM after 24 hrs using […] by flow cytometry analysis relative to control; assay type: functional; method in brief: as §2
HeLa [19] = test: Cell cycle arrest in human HeLa cells assessed as accumulation at G2/M phase phase at 50 uM after 24 hrs using […] by flow cytometry analysis relative to control; assay type: functional; method in brief: as §2

Sequence of DNA topoisomerase 2-alpha (Homo sapiens) (P11388 whole entry): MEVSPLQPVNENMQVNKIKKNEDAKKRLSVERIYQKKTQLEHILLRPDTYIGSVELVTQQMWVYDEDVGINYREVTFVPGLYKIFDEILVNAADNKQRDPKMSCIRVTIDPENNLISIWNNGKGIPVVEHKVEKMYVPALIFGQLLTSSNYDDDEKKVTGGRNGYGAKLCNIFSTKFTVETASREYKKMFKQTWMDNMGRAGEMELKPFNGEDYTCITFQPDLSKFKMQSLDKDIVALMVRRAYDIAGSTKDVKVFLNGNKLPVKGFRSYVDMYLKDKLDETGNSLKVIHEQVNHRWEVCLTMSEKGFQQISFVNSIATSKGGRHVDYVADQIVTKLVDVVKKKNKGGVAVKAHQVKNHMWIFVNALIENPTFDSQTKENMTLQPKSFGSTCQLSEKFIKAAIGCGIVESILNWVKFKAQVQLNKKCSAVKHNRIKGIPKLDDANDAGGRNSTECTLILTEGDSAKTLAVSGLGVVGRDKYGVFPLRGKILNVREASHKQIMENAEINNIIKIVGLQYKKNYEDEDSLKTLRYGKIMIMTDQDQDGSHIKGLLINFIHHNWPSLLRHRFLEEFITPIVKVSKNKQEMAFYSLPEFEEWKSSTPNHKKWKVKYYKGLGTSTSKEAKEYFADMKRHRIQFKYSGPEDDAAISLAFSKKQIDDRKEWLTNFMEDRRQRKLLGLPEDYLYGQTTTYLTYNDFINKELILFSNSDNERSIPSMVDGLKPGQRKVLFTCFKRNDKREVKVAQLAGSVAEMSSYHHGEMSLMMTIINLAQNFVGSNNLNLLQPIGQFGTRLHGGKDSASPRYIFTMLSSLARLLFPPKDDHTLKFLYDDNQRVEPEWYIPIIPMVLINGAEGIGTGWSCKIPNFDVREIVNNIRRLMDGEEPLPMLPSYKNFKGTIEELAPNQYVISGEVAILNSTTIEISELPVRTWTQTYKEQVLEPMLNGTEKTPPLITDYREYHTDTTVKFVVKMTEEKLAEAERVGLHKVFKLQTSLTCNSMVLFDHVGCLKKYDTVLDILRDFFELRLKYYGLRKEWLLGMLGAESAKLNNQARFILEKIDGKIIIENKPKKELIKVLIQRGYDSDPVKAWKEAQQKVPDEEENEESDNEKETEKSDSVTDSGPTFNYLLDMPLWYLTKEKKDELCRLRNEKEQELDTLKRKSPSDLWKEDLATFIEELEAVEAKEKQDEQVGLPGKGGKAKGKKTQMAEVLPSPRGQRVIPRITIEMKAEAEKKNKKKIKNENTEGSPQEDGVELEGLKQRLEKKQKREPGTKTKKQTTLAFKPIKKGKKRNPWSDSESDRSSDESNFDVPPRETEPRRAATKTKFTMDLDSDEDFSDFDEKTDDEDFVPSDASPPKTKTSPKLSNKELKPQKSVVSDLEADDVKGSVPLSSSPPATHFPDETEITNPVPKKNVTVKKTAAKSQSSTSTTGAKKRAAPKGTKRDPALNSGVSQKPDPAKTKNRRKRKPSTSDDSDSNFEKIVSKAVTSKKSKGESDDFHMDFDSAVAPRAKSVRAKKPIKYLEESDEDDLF

## CCN1CCN(c2nc(-c3cccs3)cc3cc(C)ccc23)CC1
[1]
  inhibition: 0%
[2]
  inhibition: 0%

## Nc1nc(-c2cccs2)cc2ccccc12
[3]; Homo sapiens, MCF-10A, 48 h
  IC50: > 50 µM
T47D; t47d
  IC50: 7.93 µM
DU-145; Homo sapiens, DU-145, 48 h
  IC50: > 50 µM
[4]; hct-15
  IC50: 1.2 µM
HeLa [5]
  Activity: 44.93%
HeLa [6]
  Activity: 9.04%
HeLa [7]
  Activity: 28.48%
HeLa [8]
  Activity: 17.43%
HeLa [9]
  Activity: 21.33%
HeLa [10]
  Activity: 8.2%
HeLa [11]
  Activity: 41.79%
HeLa [12]
  Activity: 18.03%
HeLa [13]
  Activity: 11.6%
HeLa [14]
  Activity: 11.29%
HeLa [15]
  Activity: 47.68%
HeLa [16]
  Activity: 13.66%
HeLa [17]
  Activity: 5.04%
HeLa [18]
  Activity: 9.56%
HeLa [19]
  Activity: 59.85%

## CN1CCN(c2nc(-c3cccs3)cc3ccccc23)CC1 [listing 1 of 2 here]
[3]; mcf-10a
  IC50: 18.1 µM
T47D; Homo sapiens, T47D, 48 h
  IC50: 15.4 µM
DU-145; Homo sapiens, DU-145, 48 h
  IC50: 40.2 µM
[4]; hct-15
  IC50: 2.44 µM

## CN1CCN(c2nc(-c3cccs3)cc3ccccc23)CC1 [listing 2 of 2 here]
[3]; mcf-10a
  IC50: 38.8 µM
T47D; t47d
  IC50: 16.1 µM
DU-145; du-145
  IC50: 44.5 µM
[4]; hct-15
  IC50: 7.9 µM

## Cc1ccc2cc(-c3cccs3)nc(N3CCOCC3)c2c1
[3]; mcf-10a
  IC50: 49.1 µM
T47D; t47d
  IC50: 7.63 µM
DU-145; du-145
  IC50: 48.3 µM
[4]; hct-15
  IC50: 9.52 µM

## Cc1ccc2cc(-c3cccs3)nc(N3CCCCC3)c2c1
T47D; t47d
  IC50: 3.02 µM
[4]; hct-15
  IC50: 0.89 µM

## Cc1ccc2c(N3CCN(C)CC3)nc(-c3cccs3)cc2c1 [listing 1 of 3 here]
[1]
  inhibition: 0%
[2]
  inhibition: 5.1% and 11.2%

## Cc1ccc2cc(-c3cccs3)nc(N3CCN(C)CC3)c2c1
[3]; mcf-10a
  IC50: 20.9 µM
T47D; Homo sapiens, T47D, 48 h
  IC50: 1.02 µM
DU-145; du-145
  IC50: 24.7 µM
[4]; Homo sapiens, HCT-15, 48 h
  IC50: 1.04 µM

## Cc1ccc2c(N3CCN(C)CC3)nc(-c3cccs3)cc2c1 [listing 2 of 3 here]
[3]; Homo sapiens, MCF-10A, 48 h
  IC50: 13.3 µM
T47D; Homo sapiens, T47D, 48 h
  IC50: 9.35 µM
DU-145; Homo sapiens, DU-145, 48 h
  IC50: 33 µM
[4]; hct-15
  IC50: 4.37 µM

## c1csc(-c2cc3ccccc3c(N3CCOCC3)n2)c1
[3]; Homo sapiens, MCF-10A, 48 h
  IC50: > 50 µM
T47D; t47d
  IC50: 24.4 µM
DU-145; du-145
  IC50: > 50 µM
[4]; hct-15
  IC50: 21.3 µM

## c1csc(-c2cc3ccccc3c(N3CCCCC3)n2)c1
[3]; Homo sapiens, MCF-10A, 48 h
  IC50: > 50 µM
T47D; t47d
  IC50: 3.22 µM
DU-145; Homo sapiens, DU-145, 48 h
  IC50: > 50 µM
[4]; hct-15
  IC50: 3.61 µM

## Cc1ccc2c(N3CCOCC3)nc(-c3cccs3)cc2c1
[3]; Homo sapiens, MCF-10A, 48 h
  IC50: 48.7 µM
T47D; t47d
  IC50: 7.88 µM
[4]; hct-15
  IC50: 7.79 µM

## Cc1ccc2c(N3CCN(C)CC3)nc(-c3cccs3)cc2c1 [listing 3 of 3 here]
[3]; mcf-10a
  IC50: 14.9 µM
T47D; t47d
  IC50: 18.4 µM
DU-145; du-145
  IC50: 40 µM
[4]; Homo sapiens, HCT-15, 48 h
  IC50: 3.19 µM

## CC[C@@]1(O)C(=O)OCc2c1cc1n(c2=O)Cc2cc3ccccc3nc2-1 [CAMPTOTHECIN]
[3]; Homo sapiens, MCF-10A, 48 h
  IC50: 0.27 µM
T47D; Homo sapiens, T47D, 48 h
  IC50: 0.28 µM
DU-145; Homo sapiens, DU-145, 48 h
  IC50: 4.01 µM
[4]; Homo sapiens, HCT-15, 48 h
  IC50: 10.1 µM

## Cc1ccc2c(N3CCCCC3)nc(-c3cccs3)cc2c1
T47D; t47d
  IC50: 8.03 µM
[4]; hct-15
  IC50: 1.88 µM

## Cl.Nc1nc(-c2cccs2)cc2ccccc12
T47D; t47d
  IC50: 17.5 µM
[4]; hct-15
  IC50: 24.4 µM
HeLa [5]
  Activity: 63.67%
HeLa [6]
  Activity: 7.76%
HeLa [7]
  Activity: 16.08%
HeLa [8]
  Activity: 6.6%
HeLa [9]
  Activity: 64.43%
HeLa [10]
  Activity: 9.55%
HeLa [11]
  Activity: 13.67%
HeLa [12]
  Activity: 5.22%
HeLa [13]
  Activity: 56.01%
HeLa [14]
  Activity: 13.82%
HeLa [15]
  Activity: 11.42%
HeLa [16]
  Activity: 6.54%
HeLa [17]
  Activity: 52.6%
HeLa [18]
  Activity: 10.09%
HeLa [19]
  Activity: 22.37%
